Reference: ChEMBL document CHEMBL1125548, “Synthesis and pharmacological studies of N-substituted 6-[(2-aminoethyl)amino]-1,3-dimethyl-2,4(1H,3H)-pyrimidinediones, novel class III antiarrhythmic agents” (1992)

Experiments:
Canis familiaris [1] = species: Canis familiaris; test: Maximum upstroke velocity of the compound at 0 (ug/mL) concentration; assay type: functional, Canis lupus familiaris
Method in brief: (§1)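 Purkinje fibers from right ventricle of mongrel dogs (7–11 kg, thiopental sodium 30 mg/kg iv), superfused in organ bath with Tyrode's solution (pH 7.5, 95% O2/5% CO2) at 36 °C. Compounds from 1 mM aqueous stock diluted in Tyrode's, given cumulatively. Data taken 20 min after each solution change. Means ± SD of seven experiments.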

Canis familiaris [2] = species: Canis familiaris; test: Action potential amplitude at 3(ug/mL) concentration; assay type: functional, Canis lupus familiaris; method in brief: as §1
Canis familiaris [3] = species: Canis familiaris; test: Action potential duration at 90% repolarization at 0.3(ug/mL) concentration; assay type: functional, Canis lupus familiaris; method in brief: as §1
Canis familiaris [4] = species: Canis familiaris; test: Action potential amplitude at 0.1(ug/mL) concentration; assay type: functional, Canis lupus familiaris; method in brief: as §1
Canis familiaris [5] = species: Canis familiaris; test: Action potential duration at 50% repolarization at 0.1(ug/mL) concentration; assay type: functional, Canis lupus familiaris; method in brief: as §1
Canis familiaris [6] = species: Canis familiaris; test: Action potential amplitude at 10(ug/mL) concentration; assay type: functional, Canis lupus familiaris; method in brief: as §1
Canis familiaris [7] = species: Canis familiaris; test: Maximum upstroke velocity of the compound at 10 (ug/mL) concentration; assay type: functional, Canis lupus familiaris; method in brief: as §1
Canis familiaris [8] = species: Canis familiaris; test: Resting membrane potential at 0 (ug/mL) concentration; assay type: functional; details: Canis lupus familiaris; method in brief: as §1
Canis familiaris [9] = species: Canis familiaris; test: Action potential duration at 90% repolarization at 3(ug/mL) concentration; assay type: functional, Canis lupus familiaris; method in brief: as §1
Canis familiaris [10] = species: Canis familiaris; test: Maximum upstroke velocity of the compound at 1 (ug/mL) concentration; assay type: functional, Canis lupus familiaris; method in brief: as §1
Canis familiaris [11] = species: Canis familiaris; test: Action potential amplitude at 1(ug/mL) concentration; assay type: functional, Canis lupus familiaris; method in brief: as §1
Canis familiaris [12] = species: Canis familiaris; test: Resting membrane potential at 3(ug/mL) concentration; assay type: functional; details: Canis lupus familiaris; method in brief: as §1
Canis familiaris [13] = species: Canis familiaris; test: Resting membrane potential at 10 (ug/mL) concentration; assay type: functional; details: Canis lupus familiaris; method in brief: as §1
Canis familiaris [14] = species: Canis familiaris; test: Maximum upstroke velocity of the compound at 3 (ug/mL) concentration; assay type: functional, Canis lupus familiaris; method in brief: as §1
Canis familiaris [15] = species: Canis familiaris; test: Action potential duration at 50% repolarization at 1(ug/mL) concentration; assay type: functional, Canis lupus familiaris; method in brief: as §1
Canis familiaris [16] = species: Canis familiaris; test: Action potential duration at 90% repolarization at 0(ug/mL) concentration; assay type: functional, Canis lupus familiaris; method in brief: as §1
Canis familiaris [17] = test: The percentage change of the duration of action potential at 75% repolarization was measured before and after the administration at 1.0 ug/mL; assay type: functional, Canis lupus familiaris
Method in brief: (§2)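 Canine right-ventricular Purkinje fibers (mongrel dogs 7–11 kg, thiopental-anesthetized) superfused with Tyrode's (pH 7.5, 36 °C, gassed 95% O2/5% CO2). Compounds diluted from 1 mM water stock and added cumulatively. Readings taken 20 min after solution exchange. Result given as percent change in action potential duration.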

Canis familiaris [18] = species: Canis familiaris; test: Action potential duration at 90% repolarization at 1(ug/mL) concentration; assay type: functional, Canis lupus familiaris; method in brief: as §1
Canis familiaris [19] = species: Canis familiaris; test: Action potential duration at 75% repolarization at 3(ug/mL) concentration; assay type: functional, Canis lupus familiaris; method in brief: as §1
Canis familiaris [20] = species: Canis familiaris; test: Action potential duration at 75% repolarization at 0(ug/mL) concentration; assay type: functional, Canis lupus familiaris; method in brief: as §1
Canis familiaris [21] = species: Canis familiaris; test: Action potential duration at 90% repolarization at 10(ug/mL) concentration; assay type: functional, Canis lupus familiaris; method in brief: as §1
Canis familiaris [22] = species: Canis familiaris; test: Action potential duration at 50% repolarization at 0.3(ug/mL) concentration; assay type: functional, Canis lupus familiaris; method in brief: as §1
Canis familiaris [23] = species: Canis familiaris; test: Action potential duration at 90% repolarization at 0.1(ug/mL) concentration; assay type: functional, Canis lupus familiaris; method in brief: as §1
Canis familiaris [24] = species: Canis familiaris; test: Maximum upstroke velocity of the compound at 0.1 (ug/mL) concentration; assay type: functional, Canis lupus familiaris; method in brief: as §1
Canis familiaris [25] = species: Canis familiaris; test: Resting membrane potential at 1 (ug/mL) concentration; assay type: functional; details: Canis lupus familiaris; method in brief: as §1
Canis familiaris [26] = species: Canis familiaris; test: Action potential duration at 75% repolarization at 0.3(ug/mL) concentration; assay type: functional, Canis lupus familiaris; method in brief: as §1
Canis familiaris [27] = species: Canis familiaris; test: Action potential duration at 75% repolarization at 10(ug/mL) concentration; assay type: functional, Canis lupus familiaris; method in brief: as §1
Canis familiaris [28] = species: Canis familiaris; test: Action potential duration at 50% repolarization at 0 ug/mL concentration; assay type: functional, Canis lupus familiaris; method in brief: as §1
Canis familiaris [29] = species: Canis familiaris; test: Action potential duration at 75% repolarization at 0.1(ug/mL) concentration; assay type: functional, Canis lupus familiaris; method in brief: as §1
Canis familiaris [30] = species: Canis familiaris; test: Action potential duration at 50% repolarization at 3(ug/mL) concentration; assay type: functional, Canis lupus familiaris; method in brief: as §1
Canis familiaris [31] = species: Canis familiaris; test: Action potential amplitude at 0 (ug/mL) concentration; assay type: functional, Canis lupus familiaris; method in brief: as §1
Canis familiaris [32] = species: Canis familiaris; test: Action potential duration at 75% repolarization at 1(ug/mL) concentration; assay type: functional, Canis lupus familiaris; method in brief: as §1
Canis familiaris [33] = species: Canis familiaris; test: Maximum upstroke velocity of the compound at 0.3 (ug/mL) concentration; assay type: functional, Canis lupus familiaris; method in brief: as §1
Canis familiaris [34] = species: Canis familiaris; test: Action potential amplitude at 0.3(ug/mL) concentration; assay type: functional, Canis lupus familiaris; method in brief: as §1
Canis familiaris [35] = species: Canis familiaris; test: Resting membrane potential at 0.1 (ug/mL) concentration; assay type: functional; details: Canis lupus familiaris; method in brief: as §1
Canis familiaris [36] = species: Canis familiaris; test: Action potential duration at 50% repolarization at 10(ug/mL) concentration; assay type: functional, Canis lupus familiaris; method in brief: as §1
Canis familiaris [37] = test: The percentage change of the duration of action potential at 75% repolarization was measured before and after the administration at 3.0 ug/mL; assay type: functional, Canis lupus familiaris; method in brief: as §2
Canis familiaris [38] = species: Canis familiaris; test: Resting membrane potential at 0.3 (ug/mL) concentration; assay type: functional; details: Canis lupus familiaris; method in brief: as §1
Canis familiaris [39] = test: Percentage change of the duration of action potential at 75% repolarization was measured before and after the administration at 10.0 ug/mL; assay type: functional, Canis lupus familiaris; method in brief: as §2
Canis familiaris [40] = test: The prolongation effect of the atrial and ventricular effective refractory period was measured before and after the administration at 0.1 mg/kg; assay type: functional, Canis lupus familiaris, Cardiac atrium; details: dose 1.0 mg/kg; in the assay text read “1.0 mg/kg” for “0.1 mg/kg”
Method in brief: (§3)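 In vivo, mongrel dogs of either sex (7–13 kg), anesthetized with pentobarbital sodium 30 mg/kg iv. Left femoral artery cannulated for arterial pressure, femoral vein for drug dosing. Effective refractory period measured before and after administration.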

Canis familiaris [41] = test: The prolongation effect of the atrial and ventricular effective refractory period was measured before and after the administration at 0.3 mg/kg; assay type: functional, Canis lupus familiaris, Cardiac atrium; method in brief: as §3
Canis familiaris [42] = test: The prolongation effect of the atrial and ventricular effective refractory period was measured before and after the administration at 3 mg/kg; assay type: functional, Canis lupus familiaris, Cardiac atrium; method in brief: as §3
Canis familiaris [43] = test: The prolongation effect of the atrial and ventricular effective refractory period was measured before and after the administration at 1 mg/kg; assay type: functional, Canis lupus familiaris, Cardiac atrium; method in brief: as §3

Cl.Cn1c(NCCN(CCO)CCCc2ccc([N+](=O)[O-])cc2)cc(=O)n(C)c1=O
Max dV/dt (Canis familiaris [1]): 356 V s-1 | APA (Canis familiaris [2]): 104 mV | APD90 (Canis familiaris [3]): 409 ms | APA (Canis familiaris [4]): 101 mV | APD50 (Canis familiaris [5]): 293 ms | APA (Canis familiaris [6]): 107 mV | Max dV/dt (Canis familiaris [7]): 339 V s-1 | RMP (Canis familiaris [8]): -88 mV | APD90 (Canis familiaris [9]): 533 ms | Max dV/dt (Canis familiaris [10]): 344 V s-1 | APA (Canis familiaris [11]): 103 mV | RMP (Canis familiaris [12]): -87 mV | RMP (Canis familiaris [13]): -90 mV | Max dV/dt (Canis familiaris [14]): 341 V s-1 | APD50 (Canis familiaris [15]): 349 ms | APD90 (Canis familiaris [16]): 344 ms | APD75 (Canis familiaris [17]): 22% | APD90 (Canis familiaris [18]): 471 ms | APD75 (Canis familiaris [19]): 485 ms | APD75 (Canis familiaris [20]): 313 ms | APD90 (Canis familiaris [21]): 584 ms | APD50 (Canis familiaris [22]): 315 ms | APD90 (Canis familiaris [23]): 371 ms | Max dV/dt (Canis familiaris [24]): 351 V s-1 | RMP (Canis familiaris [25]): -87 mV | APD75 (Canis familiaris [26]): 372 ms | APD75 (Canis familiaris [27]): 529 ms | APD50 (Canis familiaris [28]): 266 ms | APD75 (Canis familiaris [29]): 340 ms | APD50 (Canis familiaris [30]): 369 ms | APA (Canis familiaris [31]): 104 mV | APD75 (Canis familiaris [32]): 428 ms | Max dV/dt (Canis familiaris [33]): 348 V s-1 | APA (Canis familiaris [34]): 102 mV | RMP (Canis familiaris [35]): -85 mV | APD50 (Canis familiaris [36]): 386 ms | APD75 (Canis familiaris [37]): 38% | RMP (Canis familiaris [38]): -87 mV

Cn1c(NCCNCCCc2ccc([N+](=O)[O-])cc2)cc(=O)n(C)c1=O.O=C(O)C(=O)O
APD75 (Canis familiaris [39]): 16% | APD75 (Canis familiaris [17]): 9% | APD75 (Canis familiaris [37]): 12%

CNS(=O)(=O)c1ccc(OCCCN2CCN(c3cc(=O)n(C)c(=O)n3C)CC2)cc1.Cl
APD75 (Canis familiaris [37]): 0%

Cl.Cn1c(N2CCN(CCCOc3ccccc3Cl)CC2)cc(=O)n(C)c1=O
APD75 (Canis familiaris [39]): 7% | APD75 (Canis familiaris [37]): 0%

Cl.Cn1c(N2CCN(CCCOc3ccc(NS(C)(=O)=O)cc3)CC2)cc(=O)n(C)c1=O
APD75 (Canis familiaris [39]): 10% | ERP (Canis familiaris [40]): 9.3% | APD75 (Canis familiaris [17]): 1% | ERP (Canis familiaris [41]): 7.1% | APD75 (Canis familiaris [37]): 3% | ERP (Canis familiaris [42]): 16.4%

Cn1c(N2CCN(Cc3ccc([N+](=O)[O-])cc3)CC2)cc(=O)n(C)c1=O.O=C(O)C(=O)O
APD75 (Canis familiaris [39]): 11% | ERP (Canis familiaris [43]): 0% | APD75 (Canis familiaris [17]): 3% | ERP (Canis familiaris [41]): 0% | APD75 (Canis familiaris [37]): 7% | ERP (Canis familiaris [42]): 7%

Cl.Cn1c(N2CCN(CCCCc3ccc([N+](=O)[O-])cc3)CC2)cc(=O)n(C)c1=O
APD75 (Canis familiaris [39]): 25% | APD75 (Canis familiaris [37]): 17%
